Experimental data as given in ChEMBL document CHEMBL1141413, “Cinnamacrins A-C, cinnafragrin D, and cytostatic metabolites with alpha-glucosidase inhibitory activity from Cinnamosma macrocarpa” (J Nat Prod, 2007).
≈ marks a conversion by molar mass, not a printed value. Calls of active or inactive are those of the source. The rule behind the calls is not given here.

Assays:
[1] = biological target: Maltase-glucoamylase (Homo sapiens) (UniProt O43451); assay: Inhibition of alpha-glucosidase in 1.20 mg/200 uL
Chain of Maltase-glucoamylase (Homo sapiens) (O43451 whole entry, looked up): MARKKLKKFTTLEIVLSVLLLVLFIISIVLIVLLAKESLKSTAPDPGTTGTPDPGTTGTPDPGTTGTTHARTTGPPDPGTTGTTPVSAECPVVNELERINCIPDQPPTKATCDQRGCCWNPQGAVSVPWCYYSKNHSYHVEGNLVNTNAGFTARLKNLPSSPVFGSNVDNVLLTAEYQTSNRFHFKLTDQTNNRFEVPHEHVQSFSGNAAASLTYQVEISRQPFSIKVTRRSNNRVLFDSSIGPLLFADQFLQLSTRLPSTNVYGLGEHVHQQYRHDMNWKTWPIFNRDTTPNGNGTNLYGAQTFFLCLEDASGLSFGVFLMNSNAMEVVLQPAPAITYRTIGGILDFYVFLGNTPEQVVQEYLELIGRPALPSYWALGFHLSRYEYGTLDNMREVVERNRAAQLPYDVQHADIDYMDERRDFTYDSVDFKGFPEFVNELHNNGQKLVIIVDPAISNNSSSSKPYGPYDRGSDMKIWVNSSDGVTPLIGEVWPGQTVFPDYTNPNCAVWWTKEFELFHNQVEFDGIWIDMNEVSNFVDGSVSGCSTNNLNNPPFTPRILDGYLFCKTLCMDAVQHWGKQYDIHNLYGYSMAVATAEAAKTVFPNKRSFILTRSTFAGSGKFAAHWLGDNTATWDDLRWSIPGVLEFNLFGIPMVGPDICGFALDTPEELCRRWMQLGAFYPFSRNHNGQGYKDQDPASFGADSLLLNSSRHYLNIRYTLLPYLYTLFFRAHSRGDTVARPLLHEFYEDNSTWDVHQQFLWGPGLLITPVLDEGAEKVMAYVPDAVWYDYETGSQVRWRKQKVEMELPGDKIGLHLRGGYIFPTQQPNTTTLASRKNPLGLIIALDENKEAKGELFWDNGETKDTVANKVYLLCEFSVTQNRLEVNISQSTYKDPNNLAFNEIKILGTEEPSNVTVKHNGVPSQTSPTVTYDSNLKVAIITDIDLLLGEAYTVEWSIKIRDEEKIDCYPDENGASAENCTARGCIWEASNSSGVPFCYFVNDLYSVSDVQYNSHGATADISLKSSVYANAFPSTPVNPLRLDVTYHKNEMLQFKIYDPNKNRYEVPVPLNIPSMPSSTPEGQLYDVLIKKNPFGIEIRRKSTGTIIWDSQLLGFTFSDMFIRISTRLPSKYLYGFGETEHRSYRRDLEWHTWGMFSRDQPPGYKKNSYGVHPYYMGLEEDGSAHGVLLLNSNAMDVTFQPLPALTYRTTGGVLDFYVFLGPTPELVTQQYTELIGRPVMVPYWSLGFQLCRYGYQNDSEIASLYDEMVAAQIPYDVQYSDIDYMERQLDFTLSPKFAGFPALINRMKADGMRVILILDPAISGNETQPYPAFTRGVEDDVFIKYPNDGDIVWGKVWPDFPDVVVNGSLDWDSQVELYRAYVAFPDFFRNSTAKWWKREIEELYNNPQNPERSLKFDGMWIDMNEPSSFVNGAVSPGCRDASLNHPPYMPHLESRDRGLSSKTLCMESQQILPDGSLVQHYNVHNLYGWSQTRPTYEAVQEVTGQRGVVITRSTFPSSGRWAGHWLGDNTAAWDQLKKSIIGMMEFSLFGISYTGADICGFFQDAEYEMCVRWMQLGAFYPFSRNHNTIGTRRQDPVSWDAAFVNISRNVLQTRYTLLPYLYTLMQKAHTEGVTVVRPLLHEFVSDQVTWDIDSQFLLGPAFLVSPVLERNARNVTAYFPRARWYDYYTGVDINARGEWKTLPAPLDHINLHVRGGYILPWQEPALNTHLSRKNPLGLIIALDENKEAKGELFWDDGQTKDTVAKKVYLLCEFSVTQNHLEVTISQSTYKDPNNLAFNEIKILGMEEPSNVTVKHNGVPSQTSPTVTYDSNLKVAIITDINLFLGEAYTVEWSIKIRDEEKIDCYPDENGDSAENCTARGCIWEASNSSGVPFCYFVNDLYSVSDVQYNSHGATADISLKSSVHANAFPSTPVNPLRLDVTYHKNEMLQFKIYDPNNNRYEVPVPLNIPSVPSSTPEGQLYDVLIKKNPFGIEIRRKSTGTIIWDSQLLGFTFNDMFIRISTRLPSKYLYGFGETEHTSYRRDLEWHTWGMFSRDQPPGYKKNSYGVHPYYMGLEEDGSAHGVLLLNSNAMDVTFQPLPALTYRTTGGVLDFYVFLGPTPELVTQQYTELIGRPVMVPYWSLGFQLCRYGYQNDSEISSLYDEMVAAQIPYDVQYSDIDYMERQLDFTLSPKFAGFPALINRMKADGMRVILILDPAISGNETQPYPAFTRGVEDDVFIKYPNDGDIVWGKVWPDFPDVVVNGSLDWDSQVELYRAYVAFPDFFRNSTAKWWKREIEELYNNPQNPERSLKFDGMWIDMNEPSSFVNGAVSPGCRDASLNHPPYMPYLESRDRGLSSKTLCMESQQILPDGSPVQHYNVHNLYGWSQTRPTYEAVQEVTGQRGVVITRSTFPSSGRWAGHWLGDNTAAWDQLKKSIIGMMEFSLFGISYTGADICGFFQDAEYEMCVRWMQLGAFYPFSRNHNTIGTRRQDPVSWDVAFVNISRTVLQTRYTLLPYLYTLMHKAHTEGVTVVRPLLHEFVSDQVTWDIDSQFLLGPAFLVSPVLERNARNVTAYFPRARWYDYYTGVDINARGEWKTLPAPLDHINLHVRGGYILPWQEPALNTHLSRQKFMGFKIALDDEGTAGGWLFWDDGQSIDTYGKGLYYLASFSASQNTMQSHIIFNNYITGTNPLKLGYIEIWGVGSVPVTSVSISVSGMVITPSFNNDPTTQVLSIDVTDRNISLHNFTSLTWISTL

[2] = Cytotoxicity against E6SM cells; type: cell-based; conditions: human, read-out: MIC
Outline: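 Microscopic scoring of E6SM cell cultures; minimal cytotoxic concentration is the concentration causing a detectable alteration of normal cell morphology.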

[3] = test system: Human alphaherpesvirus 1; assay: Antiviral activity against HSV1 KOS; type: functional; conditions: Human alphaherpesvirus 1, KOS
Outline: (§1)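 Antiviral test in E6SM cell cultures; the minimum inhibitory concentration is the level that reduces virus-induced cytopathogenicity by 50%.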

[4] = test system: Vesicular stomatitis virus; assay: Antiviral activity against VSV; type: functional
Outline: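 Tested in both E6SM and HeLa cell cultures; the minimum inhibitory concentration is the level that reduces virus-induced cytopathogenicity by 50%.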

[5] = test system: Human alphaherpesvirus 1; assay: Antiviral activity against HSV1 TK KOS ACVr; type: functional; conditions: Human alphaherpesvirus 1, TK KOS ACVr; outline: as §1
[6] = test system: Human alphaherpesvirus 2; assay: Antiviral activity against HSV2 G; type: functional; conditions: Human alphaherpesvirus 2, G
Outline: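 Virus-induced cytopathogenicity in E6SM cell cultures; value is the concentration needed to reduce cytopathogenicity by 50%.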

[7] = test system: Vaccinia virus; assay: Antiviral activity against vaccinia virus; type: functional; conditions: Orthopoxvirus vaccinia; outline: as §1
[8] = test system: Coxsackievirus B4; assay: Antiviral activity against CV B4; type: functional; conditions: Enterovirus B
Outline: (§2)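 Antiviral test in HeLa cell cultures; the minimum inhibitory concentration is the level that reduces virus-induced cytopathogenicity by 50%.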

[9] = Cytotoxicity against HeLa cells; type: cell-based; conditions: human, read-out: MIC
Outline: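 HeLa cell cultures examined by microscopy; the minimal cytotoxic concentration is the level that causes a microscopically detectable alteration of normal cell morphology.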

[10] = test system: Respiratory syncytial virus; assay: Antiviral activity against RSV; type: functional; conditions: human respiratory syncytial virus; outline: as §2
[11] = test system: MOLT-4; assay: Cytostatic activity against human Molt4/C8 cells; type: functional, cell-based
Outline: (§3)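 Tumour cell proliferation assay; IC50 is the compound concentration that inhibits cell proliferation by 50%.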

[12] = test system: CCRF-CEM; assay: Cytostatic activity against human CEM/0 cells; type: functional, cell-based; outline: as §3
[13] = Cytostatic activity against mouse L1210/0 cells; type: functional, cell-based; outline: as §3

## CC1(C)CCC[C@]2(C)[C@H](C=O)C(C=O)=CC[C@@H]12
[1]
  Activity: inactive

## CC(=O)O[C@@H]1C=C2C3OC4OC5OC(O[C@@]24[C@@]2(C)CCCC(C)(C)[C@H]12)C1=C[C@@H](OC(C)=O)[C@H]2C(C)(C)CCC[C@]2(C)[C@]15O3
[1]
  Activity: inactive

## CC1=C(C(=O)O)C(=O)C2=C3[C@@](C)(CCC[C@]13C)CO2
[1]
  Activity: inactive

## Nc1nc2c(ncn2COCCO)c(=O)[nH]1 [ACYCLOVIR]
[2]
  MCC: > 500000 nM
[3]
  MIC: 0.48 µM (≈ 0.108 µg/mL)
[4]
  MIC: > 500 µM
[5]
  MIC: 60 µM (≈ 13.5 µg/mL)
[6]
  MIC: 0.48 µM (≈ 0.108 µg/mL)
[7]
  MIC: > 500 µM

## NC(=O)c1ncn([C@@H]2O[C@H](CO)[C@@H](O)[C@H]2O)n1 [RIBAVIRIN]
[8]
  MIC: > 500 µM
[9]
  MCC: > 500 µM
[4]
  MIC: 300 µM (≈ 73.3 µg/mL)
[10]
  MIC: 60 µM (≈ 14.7 µg/mL)

## CC(=O)O[C@@H]1C=C([C@@H]2O[C@@H]3O[C@H](O)C4=C[C@@H](OC(C)=O)[C@H]5C(C)(C)CCC[C@]5(C)[C@]43O2)[C@](O)(C=O)[C@@]2(C)CCCC(C)(C)[C@H]12
[1]
  Activity: inactive

## CC(=O)O[C@@H]1C=C(C=O)[C@](O)(C=O)[C@@]2(C)CCCC(C)(C)[C@H]12 [CINNAMODIAL]
[8]
  MIC: > 2.06 µM
[2]
  MCC: ≥ 2060 nM
[1]
  inhibition: 78.2%
[9]
  MCC: 10.3 µM
[3]
  MIC: > 2.06 µM
[11]
  IC50: 1510 nM
[4]
  MIC: > 2.06 µM
[10]
  MIC: > 2.06 µM
[12]
  IC50: 1610 nM
[5]
  MIC: > 2.06 µM
[6]
  MIC: > 2.06 µM
[7]
  MIC: > 2.06 µM
[13]
  IC50: 580 nM

## CC(C)=CCC/C(C)=C/CC/C(C)=C/CC[C@]1(C)CCc2cc(O)cc(C)c2O1
[1]
  Activity: inactive

## CC(=O)O[C@@H]1[C@@H](O[C@H]2O[C@@H]3O[C@H](C4=C[C@@H](OC(C)=O)[C@H]5C(C)(C)CCC[C@]5(C)[C@@]4(O)C=O)O[C@@]34C2=C[C@@H](OC(C)=O)[C@H]2C(C)(C)CCC[C@@]24C)C2=C(C(=O)OC2)[C@@]2(C)CCCC(C)(C)[C@H]12
[1]
  Activity: inactive

## CC(=O)O[C@@H]1[C@H]([C@@H]2C3=C(C(=O)OC3)[C@@]3(C)CCCC(C)(C)[C@@H]3[C@@H]2OC(C)=O)C2=C(C(=O)OC2)[C@@]2(C)CCCC(C)(C)[C@H]12
[1]
  Activity: inactive

## CC(=O)OC1=CC2=C(COC2=O)[C@@]2(C)CCCC(C)(C)[C@H]12
[1]
  Activity: inactive

## COC1O[C@H]2O[C@H](C3=C[C@@H](OC(C)=O)[C@H]4C(C)(C)CCC[C@]4(C)[C@@]3(O)C=O)O[C@@]23C1=C[C@@H](OC(C)=O)[C@H]1C(C)(C)CCC[C@@]13C (stereo partly drawn)
[1]
  inhibition: 26.5%

## OC[C@H]1NC[C@H](O)[C@@H](O)[C@@H]1O
[1]
  inhibition: 100%

## CC1(C)CCC[C@]2(C)[C@H]3COC(=O)C3=CC[C@@H]12
[1]
  Activity: inactive

## CC(=O)O[C@@H]1C=C(C2O[C@@H]3OC(O)C4=C[C@@H](OC(C)=O)[C@H]5C(C)(C)CCC[C@]5(C)[C@]43O2)[C@](O)(C=O)[C@@]2(C)CCCC(C)(C)[C@H]12 (stereo partly drawn) [CAPSICODENDRIN]
[8]
  MIC: > 1.03 µM
[2]
  MCC: ≥ 1030 nM
[1]
  inhibition: 89.4%
[9]
  MCC: 5.16 µM
[3]
  MIC: > 1.03 µM
[11]
  IC50: 940 nM
[4]
  MIC: > 1.03 µM
[10]
  MIC: > 1.03 µM
[12]
  IC50: 860 nM
[5]
  MIC: > 1.03 µM
[6]
  MIC: > 1.03 µM
[7]
  MIC: > 1.03 µM
[13]
  IC50: 1210 nM

## CC1(C)CCC[C@]2(C)C3=C(C=C[C@@H]12)C(=O)OC3
[1]
  Activity: inactive
